For data set [1], the system named is Mus musculus. The data set can be described thus: Antidepressant activity in mouse assessed as decrease in duration of immobility at 100 mg/kg, po during final 5 mins of the 6 mins session by forced swimming test. Type of data set: functional. A digest of the protocol:
(§1)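 Mice swam 10 min in a 25-cm glass cylinder (10 cm diameter) holding 15 cm of water at 23 1 °C. Twenty-four hours later, drug was given po 60 min before retesting. Immobility (floating upright with only small movements keeping head above water) was totalled over the last 5 min of the 6-min test.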

Data set [2] in a line: Half life in rat plasma. The data set is classed as ADME, cell-free. In a few lines:
(§2)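 Rats dosed once with the HCl salt, either i.v. at 1 mg/kg (n = 2 or 3) or orally at 5 mg/kg (n = 3). Plasma and brain levels were followed to derive Cmax, Clast, Tmax, t1/2, AUC, dose-normalised AUC, oral bioavailability (F) and the brain/plasma ratio.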

A short description of data set [3]: Cmax in rat at 5 mg/kg, po. The data set is classed as ADME, organism-based. Details: dose 5 mg/kg, route oral. Conditions: in vivo. A digest of the protocol:
as §2

A short description of data set [4]: Tmax in rat plasma. Type of data set: ADME, cell-free. A digest of the protocol:
as §2

Data set [5] has as its system Rattus norvegicus. The experiment in a line: Dose normalized AUC (0 to infinity) in rat at 1 mg/kg, iv. The data set is classed as ADME, organism-based. The conditions noted are these: in vivo. On the set-up: dose 1 mg/kg, route intravenous. A digest of the protocol: as §2
The nature of data set [6]: Tmax in rat brain. Type of data set: ADME, tissue-based. A digest of the protocol:
as §2

For another data set, the system named is Plasma. The data set can be described thus: Clast in rat plasma. Type of data set: ADME, cell-free. A digest of the protocol:
as §2

Data set [7] is described as follows: AUC in rat plasma. The data set is classed as ADME, cell-free. In a few lines:
as §2

The nature of data set [8]: Elimination half life in rat at 5 mg/kg, po. Type of data set: ADME, organism-based. Details: dose 5 mg/kg, route oral. Conditions: in vivo, read-out: beta t1/2 (converted). In a few lines:
as §2

A short description of data set [9]: Half life in rat brain. Type of data set: ADME, tissue-based. In a few lines: as §2
A short description of data set [10]: Tmax in rat at 5 mg/kg, po. The data set is classed as ADME, organism-based. On the set-up: dose 5 mg/kg, route oral. Conditions: in vivo. In a few lines: as §2
For data set [11], the system named is Rattus norvegicus. The data set can be described thus: Clast in rat at 1 mg/kg, iv. Type of data set: ADME, organism-based. Details: dose 1 mg/kg, route intravenous. The conditions noted are these: in vivo. In a few lines:
as §2

Data set [12] can be described thus: Cmax in rat brain. Type of data set: ADME, organism-based. A digest of the protocol:
as §2

The nature of data set [13]: Cmax in rat plasma. Type of data set: ADME, organism-based. A digest of the protocol:
as §2

Data set [14] deals with Rattus norvegicus. The experiment in a line: Clast in rat at 5 mg/kg, po. Type of data set: ADME, organism-based. Details: dose 5 mg/kg, route oral. Conditions: in vivo. In a few lines: as §2
The nature of data set [15]: Cmax in rat at 1 mg/kg, iv. Type of data set: ADME, organism-based. On the set-up: dose 1 mg/kg, route intravenous. Conditions: in vivo. A digest of the protocol: as §2
Data set [16] in a line: Half life in rat at 1 mg/kg, iv. The data set is classed as ADME, organism-based. Conditions: in vivo. On the set-up: dose 1 mg/kg, route intravenous. In a few lines: as §2
For data set [17], the system named is Rattus norvegicus. The data set can be described thus: (§3) Oral bioavailability in rat at 5 mg/kg. Type of data set: ADME, organism-based. Conditions: in vivo. A digest of the protocol: as §2
In data set [18] the test system is Rattus norvegicus. The experiment in a line: (§4) AUC (0 to infinity) in rat at 1 mg/kg, iv. The conditions noted are these: in vivo. The data set is classed as ADME, organism-based, Plasma. Details: time infinity, dose 1 mg/kg, route intravenous. In a few lines: as §2
For data set [19], the system named is Rattus norvegicus. The experiment in a line: Dose normalized AUCirlf in rat at 5 mg/kg, po. The data set is classed as ADME, organism-based. Details: dose 5 mg/kg, route oral. Conditions: in vivo. In a few lines: as §2
The nature of data set [20]: Ratio of drug level in brain to plasma in rat. The data set is classed as ADME, cell-free. A digest of the protocol: as §2
Data set [21] can be described thus: AUC in rat brain. The data set is classed as ADME, tissue-based. A digest of the protocol:
as §2

The subject of another data set is Brain. The experiment in a line: Clast in rat brain. Type of data set: ADME, tissue-based. The conditions noted are these: in vivo. A digest of the protocol: as §2
The subject of data set [22] is Mus musculus. The data set can be described thus: Antidepressant activity in mouse assessed as decrease in duration of immobility at 10 mg/kg, po during final 5 mins of the 6 mins session by forced swimming test. The data set is classed as functional. In a few lines: as §1
Data set [23] can be described thus: AUC (0 to infinity) in rat at 5 mg/kg, po. The data set is classed as ADME, organism-based. On the set-up: time infinity, dose 5 mg/kg, route oral. The conditions noted are these: plasma. In a few lines:
as §2

A short description of data set [24]: as §3. Type of data set: ADME, organism-based. Conditions: in vivo. A digest of the protocol:
as §2

A short description of data set [25]: as §4. The data set is classed as ADME, organism-based, Plasma. On the set-up: time infinity, dose 1 mg/kg, route intravenous. Conditions: plasma. In a few lines:
as §2

Data set [26] has as its system Mus musculus. The experiment in a line: Antidepressant activity in mouse assessed as decrease in duration of immobility at 50 mg/kg, po during final 5 mins of the 6 mins session by forced swimming test. The data set is classed as functional, organism-based. On the set-up: dose 50 mg/kg. A digest of the protocol:
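Mice swim for 10 min in a 25-cm glass cylinder (10 cm diameter) holding 15 cm of water at 23 ± 1 °C. They are retested 24 h later for 6 min. Compound is suspended in 3% Tween 80 and given orally 60 min before the test. Total immobility time (floating upright, only small head-keeping movements) is scored over the last 5 min. Means ± S.E.M.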

Data set [27] has as its target Sodium-dependent serotonin transporter (Homo sapiens, UniProt P31645). The data set can be described thus: Displacement of [3H]imipramine from human SERT expressed in HEK293 cells after 30 mins by rapid filtration assay. Type of data set: cell-based. In a few lines: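 Frozen membranes were from HEK293 cells expressing human SERT, with 4 nM [3H]imipramine in 50 mM Tris–HCl pH 7.4, 120 mM NaCl and 5 mM KCl. Unlabelled imipramine defined nonspecific binding. Incubation ran 30 min at 27 °C, terminated by rapid filtration through 0.5% PEI-presoaked glass-fibre filters.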

For data set [28], the target named is 5-hydroxytryptamine receptor 2A (Homo sapiens, UniProt P28223). The data set can be described thus: Displacement of [3H]ketanserin from human recombinant 5-HT2A receptor expressed in CHO-K1 cells after 60 mins. Type of data set: cell-based. A digest of the protocol: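 Membranes were from CHO-K1 cells stably expressing 5-HT2A. Radioligand was at 1 nM, with mianserin defining nonspecific binding. Incubation ran 60 min at 27 °C in 50 mM Tris–HCl pH 7.4 with 4 mM CaCl2 and 0.1% ascorbic acid. Harvesting was by filtration through glass-fibre filters presoaked in 0.5% PEI.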
5-hydroxytryptamine receptor 2A, sequence (P28223 whole entry): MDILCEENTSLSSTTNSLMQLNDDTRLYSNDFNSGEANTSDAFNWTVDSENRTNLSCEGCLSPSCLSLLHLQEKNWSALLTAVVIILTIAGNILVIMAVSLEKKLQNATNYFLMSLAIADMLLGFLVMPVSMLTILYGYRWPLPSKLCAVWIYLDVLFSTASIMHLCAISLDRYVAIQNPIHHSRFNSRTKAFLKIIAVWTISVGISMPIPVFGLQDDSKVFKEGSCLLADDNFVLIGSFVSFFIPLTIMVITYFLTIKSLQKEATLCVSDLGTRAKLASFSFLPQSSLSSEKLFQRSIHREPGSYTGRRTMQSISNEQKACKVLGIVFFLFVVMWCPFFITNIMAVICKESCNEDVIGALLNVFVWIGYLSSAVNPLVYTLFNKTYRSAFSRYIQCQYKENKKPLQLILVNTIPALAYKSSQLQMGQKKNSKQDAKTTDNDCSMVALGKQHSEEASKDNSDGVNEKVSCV
On the technique in general: Loss of bound radioactivity is the signal in a displacement assay; it reports binding, not function.

For data set [29], the target named is T1, 5-hydroxytryptamine receptor 2C (Homo sapiens, UniProt P28335).
T1 sequence (P28335 whole entry): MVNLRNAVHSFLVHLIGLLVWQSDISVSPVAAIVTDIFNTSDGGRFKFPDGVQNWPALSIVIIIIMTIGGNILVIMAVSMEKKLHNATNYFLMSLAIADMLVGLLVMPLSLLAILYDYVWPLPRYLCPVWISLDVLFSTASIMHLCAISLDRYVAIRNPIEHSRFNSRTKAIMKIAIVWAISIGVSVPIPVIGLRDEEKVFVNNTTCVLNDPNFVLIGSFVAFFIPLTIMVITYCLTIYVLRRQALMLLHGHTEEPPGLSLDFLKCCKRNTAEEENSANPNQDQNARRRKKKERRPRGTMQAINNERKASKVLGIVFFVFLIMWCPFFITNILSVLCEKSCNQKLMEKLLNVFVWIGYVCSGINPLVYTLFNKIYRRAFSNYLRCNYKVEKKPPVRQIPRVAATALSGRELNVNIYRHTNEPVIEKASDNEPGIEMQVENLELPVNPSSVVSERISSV
The experiment in a line: Displacement of [3H]mesulergine from human recombinant 5-HT2C receptor expressed in CHO-K1 cells after 60 mins by rapid filtration assay. Type of data set: cell-based. A digest of the protocol:
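Frozen membranes were from CHO-K1 cells stably expressing human recombinant 5-HT2C, with 1.4 nM [3H]mesulergine. Buffer was 50 mM Tris–HCl pH 7.4, 4 mM CaCl2 and 0.1% ascorbic acid, with methiothepin for nonspecific binding. Incubation ran 60 min at 27 °C, stopped by rapid filtration through 0.5% PEI-presoaked glass-fibre filters.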

Activity calls are given as the source filed them. The rule behind the calls is not given here.

Sodium-dependent serotonin transporter, sequence (P31645 whole entry): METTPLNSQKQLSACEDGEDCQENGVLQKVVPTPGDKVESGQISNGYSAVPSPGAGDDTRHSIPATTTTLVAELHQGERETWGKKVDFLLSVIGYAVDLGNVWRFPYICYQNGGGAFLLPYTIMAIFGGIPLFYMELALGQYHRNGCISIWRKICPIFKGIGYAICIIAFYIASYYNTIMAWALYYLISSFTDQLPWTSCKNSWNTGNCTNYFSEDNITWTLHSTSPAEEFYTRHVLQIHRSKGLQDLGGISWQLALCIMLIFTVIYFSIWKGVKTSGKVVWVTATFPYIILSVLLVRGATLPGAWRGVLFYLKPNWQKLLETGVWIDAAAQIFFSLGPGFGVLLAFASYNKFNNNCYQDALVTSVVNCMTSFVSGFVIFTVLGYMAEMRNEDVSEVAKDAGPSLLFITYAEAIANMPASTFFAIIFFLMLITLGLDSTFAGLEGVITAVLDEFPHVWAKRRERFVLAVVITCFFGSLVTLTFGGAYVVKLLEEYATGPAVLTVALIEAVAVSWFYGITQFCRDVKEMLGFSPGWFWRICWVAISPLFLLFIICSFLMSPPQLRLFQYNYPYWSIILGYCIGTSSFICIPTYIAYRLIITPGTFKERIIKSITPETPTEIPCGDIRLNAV

As to `Cc1c(C(=O)NCCCN2CCN(c3cccc(Cl)c3)CC2)cc(-c2ccccc2)n1C`, the outcome with Mus musculus [1] was inactive.

By Cmax is commonly meant the maximum level reached in the sampled fluid or tissue. By Tmax is commonly meant the time from dosing to the highest level. By AUC is commonly meant the area under the concentration-time curve, a measure of exposure. As usually defined, the Kp is tissue or fluid exposure divided by exposure in the circulation. Regarding `Cc1[nH]c(-c2ccccc2)cc1C(=O)NCCCN1CCN(c2cccc(Cl)c2Cl)CC1.Cl`, the half-life in data set [2] is 118 min; in [8], 151 min; in data set [9] it was 205 min; in data set [16], 105 min. Besides, the Cmax is 245 ng/mL in data set [3], 90 ng/mL in data set [12], 190 ng/mL in [13] and 690 ng/mL in [15]. The Tmax in [4] amounted to 2 h; in data set [6], 2 h; in [10], 70 min. Besides, the AUC/dose stood at 20.945 µg·min/mL in the data set on Rattus norvegicus [5] and 12.783 µg·min/mL in the data set with Rattus norvegicus [19]. Also, the Clast with Plasma is 0.1 µg/mL; in the data set on Rattus norvegicus [11] it was 4 ng/mL; in the data set with Rattus norvegicus [14], 1000 pg/mL; in the data set with Brain, 0.06 µg/mL. For the same compound, the results for the AUC (in data set [7]; in the data set with Rattus norvegicus [18]; in [21]) were 538 ng·h/mL, 20.945 µg·min/mL and 247 ng·h/mL, respectively. The F in the data set on Rattus norvegicus [17] is given as 61.03%. The partition ratio (Kp) in [20] was 46.

For `Cc1[nH]c(-c2ccccc2)cc1C(=O)NCCCN1CCN(c2cccc(Cl)c2Cl)CC1`, the result with Mus musculus [1] was Active. The result with Mus musculus [22] was inactive.

By AUC(0-inf) is commonly meant the area under the concentration-time curve extrapolated to infinity. By bioavailability is commonly meant dose-corrected exposure relative to a reference, in per cent. In the case of `Cc1c(C(=O)NCCCN2CCN(c3cccc(Cl)c3Cl)CC2)cc(-c2ccccc2)n1C.Cl`, the half-life is 223 min in [2], 188 min in [8], 257 min in data set [9] and 169 min in [16]. In addition, the maximum concentration (Cmax) in data set [3] came out at 118 ng/mL; in data set [12], 30 ng/mL; in data set [13], 70 ng/mL; in data set [15], 454 ng/mL. For the same compound, the Tmax in data set [4] came out at 1 h; in [6], 2 h; in data set [10], 45 min. In addition, the AUC/dose in the data set on Rattus norvegicus [5] was found to be 18.703 µg·min/mL; in the data set on Rattus norvegicus [19], 4.63 µg·min/mL. Also, the Clast in the data set on Plasma was determined as 0.04 µg/mL; with Rattus norvegicus [11], 8 ng/mL; with Rattus norvegicus [14], 1000 pg/mL; with Brain, 0.02 µg/mL. The total exposure AUC(0-inf) was 386 ng·h/mL in data set [23] and 312 ng·h/mL in data set [25]. Also, the area under the curve (AUC) was 240 ng·h/mL in [7] and 82.7 ng·h/mL in data set [21]. The same compound yielded a bioavailability in data set [24] of 24.8%. In addition, the Kp in [20] amounted to 34.5.

With `Cc1cccc(N2CCN(CCCNC(=O)c3cc(-c4ccccc4)n(C)c3C)CC2)c1C`, the outcome with Mus musculus [26] was Active.

A word on the IC50: it is the concentration needed to halve the response being measured. `CCCn1c(-c2ccccc2)cc(C(=O)NCCCN2CCN(c3cccc(C)c3C)CC2)c1C`: the concentration for half-maximal inhibition (IC50) was 76 nM in [27], 129 nM in data set [28] and 225 nM in data set [29].

As to `Cc1c(C(=O)NCCCN2CCN(c3cccc(Cl)c3)CC2)cc(-c2ccccc2)n1N1CCCCC1`, the half-inhibitory concentration (IC50) in data set [27] is 110 nM; in data set [28], 441 nM; in data set [29] it was 448 nM.

As to `CCn1c(-c2ccccc2)cc(C(=O)NCCCN2CCN(c3cccc(Cl)c3Cl)CC2)c1C`, in the data set on Mus musculus [1], the Activity is less than 25%. Besides, the outcome with Mus musculus [22] was inactive.

As to `Cc1c(C(=O)NCCN2CCN(c3cccc(Cl)c3Cl)CC2)cc(-c2ccccc2)n1C`, the IC50 in data set [27] was 57 nM; in data set [28], 175 nM; in [29], 156 nM.

The values are drawn from ChEMBL document CHEMBL1154983, “Arylpiperazine-containing pyrrole 3-carboxamide derivatives targeting serotonin 5-HT(2A), 5-HT(2C), and the serotonin transporter as a potential antidepressant” (Bioorg Med Chem Lett, 2010).
